Laboratory results as given in article PMC4238798 (Biochemistry, 2014).

Columns and labels:
[1] = target: T1, RePC (Rhizobium etli pyruvate carboxylase) (Rhizobium etli, UniProt Q2K340); assay: malate dehydrogenase-coupled pyruvate carboxylation assay, global fit; format: biochemical
T1 sequence (Q2K340 1-1154): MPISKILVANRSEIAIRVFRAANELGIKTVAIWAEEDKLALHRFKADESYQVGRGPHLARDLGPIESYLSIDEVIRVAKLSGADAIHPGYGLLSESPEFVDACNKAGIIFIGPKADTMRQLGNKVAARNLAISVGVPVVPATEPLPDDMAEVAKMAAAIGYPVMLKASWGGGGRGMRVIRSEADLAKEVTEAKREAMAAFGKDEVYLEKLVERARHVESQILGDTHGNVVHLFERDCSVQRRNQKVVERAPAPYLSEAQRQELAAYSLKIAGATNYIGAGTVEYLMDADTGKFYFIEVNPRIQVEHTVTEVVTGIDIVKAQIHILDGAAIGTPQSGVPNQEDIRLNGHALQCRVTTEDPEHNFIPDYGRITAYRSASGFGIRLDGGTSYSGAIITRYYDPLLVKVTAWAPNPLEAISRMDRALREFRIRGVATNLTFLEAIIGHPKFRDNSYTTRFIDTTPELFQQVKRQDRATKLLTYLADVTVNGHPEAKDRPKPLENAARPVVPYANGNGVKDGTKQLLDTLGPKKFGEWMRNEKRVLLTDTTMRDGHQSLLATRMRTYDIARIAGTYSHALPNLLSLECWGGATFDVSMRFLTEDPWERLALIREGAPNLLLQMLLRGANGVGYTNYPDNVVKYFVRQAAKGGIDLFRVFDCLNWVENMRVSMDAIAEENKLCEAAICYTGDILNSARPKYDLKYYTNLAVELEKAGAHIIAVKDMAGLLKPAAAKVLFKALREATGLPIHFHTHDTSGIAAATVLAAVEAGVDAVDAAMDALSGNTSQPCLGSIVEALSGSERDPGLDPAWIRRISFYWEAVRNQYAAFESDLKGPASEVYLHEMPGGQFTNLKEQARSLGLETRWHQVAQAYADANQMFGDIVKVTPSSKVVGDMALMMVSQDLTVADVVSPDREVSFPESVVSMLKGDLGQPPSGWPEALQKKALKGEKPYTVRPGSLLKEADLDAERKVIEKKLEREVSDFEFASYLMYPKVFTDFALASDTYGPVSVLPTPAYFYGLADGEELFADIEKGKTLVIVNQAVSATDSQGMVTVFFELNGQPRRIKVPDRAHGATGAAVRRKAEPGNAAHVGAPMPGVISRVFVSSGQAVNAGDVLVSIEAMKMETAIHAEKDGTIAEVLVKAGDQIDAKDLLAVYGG

[2] = target: T1, RePC (Rhizobium etli pyruvate carboxylase); assay: malate dehydrogenase-coupled pyruvate carboxylation assay; format: biochemical
How it was run: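 N-terminally His-tagged R. etli enzyme, expressed in E. coli BL21(DE3). NADH oxidation followed, with oxaloacetate converted to malate by 5 units of malate dehydrogenase. Run at 30 °C in 0.1 M Tris-HCl pH 7.8 with 20 mM NaHCO3, 6 mM MgCl2, 1 mM MgATP, 0.2 mM NADH and 10 mM pyruvate. Activator varied 0–150 μM at 0–8 mM L-aspartate. kapp = initial velocity/enzymic biotin. Hill-equation nonlinear least-squares fit gives the activation constant.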

Q: `N[C@@H](CC(=O)O)C(=O)O` [L-aspartate] was tested. Which Ki [1] did it give?
A: 1260 ± 80 µM

Q: `CC(=O)SCCNC(=O)CCNC(=O)[C@H](O)C(C)(C)COP(=O)(O)OP(=O)(O)OC[C@H]1O[C@@H](n2cnc3c(N)ncnc32)[C@H](O)[C@@H]1OP(=O)(O)O` [acetyl-CoA] was tested. Which EC50 [2] did it give?
A: 7.3 ± 0.9 µM
